# Tested on: HCT-15
# Assay: Growth inhibition of human HCT15 cells at 10 uM after 48 hrs by coulter counter analysis
# Assay type: functional
# Details: HCT-15, 48 h, read-out: GI
# Method in brief: (§1)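 Single-dose NCI 60-line panel screen of test compounds. Cells grown in RPMI 1640 with 10% FBS. Compounds dissolved in DMSO, then diluted in phosphate buffer saline (final DMSO below 1%). Wells run in duplicate at 6 × 10⁴ cells/ml. Controls held PBS and DMSO at matching dilutions. Incubation 48 h at 37 °C under humidified 5% CO2. Cells diluted tenfold in saline and counted by Coulter counter. Percent growth inhibition taken from mean-graph of treated-cell growth.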
row,SMILES,inhibition of growth at 10 µM
1,CN1CCN(CCC(=O)Nc2nc(-c3ccccc3)cs2)CC1,< 10%

# Tested on: BT-549
# Assay: Growth inhibition of human BT549 cells at 10 uM after 48 hrs by coulter counter analysis
# Assay type: functional
# Details: BT-549, 48 h, read-out: GI
# Method in brief: as §1
row,SMILES,inhibition of growth at 10 µM
1,CN1CCN(CCC(=O)Nc2nc(-c3ccccc3)cs2)CC1,16.5%

# Tested on: RPMI-8226
# Assay: Growth inhibition of human RPMI8226 cells at 10 uM after 48 hrs by coulter counter analysis
# Assay type: functional
# Details: RPMI-8226, 48 h, read-out: GI
# Method in brief: as §1
row,SMILES,inhibition of growth at 10 µM
1,CN1CCN(CCC(=O)Nc2nc(-c3ccccc3)cs2)CC1,11.7%

# Tested on: SR
# Assay: Growth inhibition of human SR cells at 10 uM after 48 hrs by coulter counter analysis
# Assay type: functional
# Details: read-out: GI
# Method in brief: (§2)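 Single-dose screen in the NCI 60 cell line panel. Cells grown in RPMI 1640 with 10% FBS. Compounds dissolved in DMSO and diluted in phosphate buffered saline, final DMSO under 1%. Duplicate wells seeded from culture at 6 × 10⁴ cells/ml. Incubated 48 h at 37 °C, humidified, 5% CO2. Cells diluted tenfold in saline and Coulter-counted. Percent growth inhibition computed against PBS/DMSO controls.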
row,SMILES,inhibition of growth at 10 µM
1,CN1CCN(CCC(=O)Nc2nc(-c3ccccc3)cs2)CC1,< 10%

# Tested on: T47D
# Assay: Growth inhibition of human T47D cells at 10 uM after 48 hrs by coulter counter analysis
# Assay type: functional
# Details: read-out: GI
# Method in brief: as §2
row,SMILES,inhibition of growth at 10 µM
1,CN1CCN(CCC(=O)Nc2nc(-c3ccccc3)cs2)CC1,< 10%

# Tested on: MDA-MB-231
# Assay: Growth inhibition of human MDA-MB-231 cells at 10 uM after 48 hrs by coulter counter analysis
# Assay type: functional
# Details: MDA-MB-231, 48 h, read-out: GI
# Method in brief: as §1
row,SMILES,inhibition of growth at 10 µM
1,CN1CCN(CCC(=O)Nc2nc(-c3ccccc3)cs2)CC1,11.6%

# Tested on: UACC-62
# Assay: Growth inhibition of human UACC62 cells at 10 uM after 48 hrs by coulter counter analysis
# Assay type: functional
# Details: UACC-62, 48 h, read-out: GI
# Method in brief: as §2
row,SMILES,inhibition of growth at 10 µM
1,CN1CCN(CCC(=O)Nc2nc(-c3ccccc3)cs2)CC1,11.1%

# Tested on: SF-539
# Assay: Growth inhibition of human SF539 cells at 10 uM after 48 hrs by coulter counter analysis
# Assay type: functional
# Details: SF-539, 48 h, read-out: GI
# Method in brief: as §1
row,SMILES,inhibition of growth at 10 µM
1,CN1CCN(CCC(=O)Nc2nc(-c3ccccc3)cs2)CC1,< 10%

# Tested on: OVCAR-5
# Assay: Growth inhibition of human OVCAR5 cells at 10 uM after 48 hrs by coulter counter analysis
# Assay type: functional
# Details: OVCAR-5, 48 h, read-out: GI
# Method in brief: as §1
row,SMILES,inhibition of growth at 10 µM
1,CN1CCN(CCC(=O)Nc2nc(-c3ccccc3)cs2)CC1,< 10%

# Tested on: SK-MEL-2
# Assay: Growth inhibition of human SK-MEL-2 cells at 10 uM after 48 hrs by coulter counter analysis
# Assay type: functional
# Details: SK-MEL-2, 48 h, read-out: GI
# Method in brief: as §1
row,SMILES,inhibition of growth at 10 µM
1,CN1CCN(CCC(=O)Nc2nc(-c3ccccc3)cs2)CC1,< 10%

# Tested on: SF-295
# Assay: Growth inhibition of human SF295 cells at 10 uM after 48 hrs by coulter counter analysis
# Assay type: functional
# Details: SF-295, 48 h, read-out: GI
# Method in brief: as §1
row,SMILES,inhibition of growth at 10 µM
1,CN1CCN(CCC(=O)Nc2nc(-c3ccccc3)cs2)CC1,< 10%

# Tested on: NCI-H322M
# Assay: Growth inhibition of human NCI-H322M cells at 10 uM after 48 hrs by coulter counter analysis
# Assay type: functional
# Details: read-out: GI
# Method in brief: as §1
row,SMILES,inhibition of growth at 10 µM
1,CN1CCN(CCC(=O)Nc2nc(-c3ccccc3)cs2)CC1,< 10%

# Tested on: not listed separately
# Assay: Growth inhibition of human NCI-ADR-RES cells at 10 uM after 48 hrs by coulter counter analysis
# Assay type: functional
# Details: read-out: GI
# Method in brief: as §1
row,SMILES,inhibition of growth at 10 µM
1,CN1CCN(CCC(=O)Nc2nc(-c3ccccc3)cs2)CC1,13%

# Tested on: HCC 2998
# Assay: Growth inhibition of human HCC2998 cells at 10 uM after 48 hrs by coulter counter analysis
# Assay type: functional
# Details: HCC 2998, 48 h, read-out: GI
# Method in brief: as §1
row,SMILES,inhibition of growth at 10 µM
1,CN1CCN(CCC(=O)Nc2nc(-c3ccccc3)cs2)CC1,< 10%

# Tested on: ACHN
# Assay: Growth inhibition of human ACHN cells at 10 uM after 48 hrs by coulter counter analysis
# Assay type: functional
# Details: read-out: GI
# Method in brief: as §1
row,SMILES,inhibition of growth at 10 µM
1,CN1CCN(CCC(=O)Nc2nc(-c3ccccc3)cs2)CC1,< 10%

# Tested on: KM12
# Assay: Growth inhibition of human KM12 cells at 10 uM after 48 hrs by coulter counter analysis
# Assay type: functional
# Details: KM12, 48 h, read-out: GI
# Method in brief: as §1
row,SMILES,inhibition of growth at 10 µM
1,CN1CCN(CCC(=O)Nc2nc(-c3ccccc3)cs2)CC1,< 10%

# Tested on: MDA-MB-435
# Assay: Growth inhibition of human MDA-MB-435 cells at 10 uM after 48 hrs by coulter counter analysis
# Assay type: functional
# Details: MDA-MB-435, 48 h, read-out: GI
# Method in brief: as §1
row,SMILES,inhibition of growth at 10 µM
1,CN1CCN(CCC(=O)Nc2nc(-c3ccccc3)cs2)CC1,< 10%

# Tested on: OVCAR-4
# Assay: Growth inhibition of human OVCAR4 cells at 10 uM after 48 hrs by coulter counter analysis
# Assay type: functional
# Details: OVCAR-4, 48 h, read-out: GI
# Method in brief: as §1
row,SMILES,inhibition of growth at 10 µM
1,CN1CCN(CCC(=O)Nc2nc(-c3ccccc3)cs2)CC1,< 10%

# Tested on: OVCAR-3
# Assay: Growth inhibition of human OVCAR3 cells at 10 uM after 48 hrs by coulter counter analysis
# Assay type: functional
# Details: OVCAR-3, 48 h, read-out: GI
# Method in brief: as §1
row,SMILES,inhibition of growth at 10 µM
1,CN1CCN(CCC(=O)Nc2nc(-c3ccccc3)cs2)CC1,< 10%

# Tested on: SW-620
# Assay: Growth inhibition of human SW620 cells at 10 uM after 48 hrs by coulter counter analysis
# Assay type: functional
# Details: SW-620, 48 h, read-out: GI
# Method in brief: as §2
row,SMILES,inhibition of growth at 10 µM
1,CN1CCN(CCC(=O)Nc2nc(-c3ccccc3)cs2)CC1,< 10%

# Tested on: NCI-H226
# Assay: Growth inhibition of human NCI-H226 cells at 10 uM after 48 hrs by coulter counter analysis
# Assay type: functional
# Details: NCI-H226, 48 h, read-out: GI
# Method in brief: as §1
row,SMILES,inhibition of growth at 10 µM
1,CN1CCN(CCC(=O)Nc2nc(-c3ccccc3)cs2)CC1,17.4%

# Tested on: IGROV-1
# Assay: Growth inhibition of human IGROV1 cells at 10 uM after 48 hrs by coulter counter analysis
# Assay type: functional
# Details: IGROV-1, 48 h, read-out: GI
# Method in brief: as §1
row,SMILES,inhibition of growth at 10 µM
1,CN1CCN(CCC(=O)Nc2nc(-c3ccccc3)cs2)CC1,10.6%

# Tested on: HOP-92
# Assay: Growth inhibition of human HOP92 cells at 10 uM after 48 hrs by coulter counter analysis
# Assay type: functional
# Details: HOP-92, 48 h, read-out: GI
# Method in brief: as §1
row,SMILES,inhibition of growth at 10 µM
1,CN1CCN(CCC(=O)Nc2nc(-c3ccccc3)cs2)CC1,24.5%

# Tested on: NCI-H522
# Assay: Growth inhibition of human NCI-H522 cells at 10 uM after 48 hrs by coulter counter analysis
# Assay type: functional
# Details: NCI-H522, 48 h, read-out: GI
# Method in brief: as §1
row,SMILES,inhibition of growth at 10 µM
1,CN1CCN(CCC(=O)Nc2nc(-c3ccccc3)cs2)CC1,16.5%

# Tested on: SN12C
# Assay: Growth inhibition of human SN12C cells at 10 uM after 48 hrs by coulter counter analysis
# Assay type: functional
# Details: read-out: GI
# Method in brief: as §1
row,SMILES,inhibition of growth at 10 µM
1,CN1CCN(CCC(=O)Nc2nc(-c3ccccc3)cs2)CC1,17.2%

# Tested on: SF-268
# Assay: Growth inhibition of human SF268 cells at 10 uM after 48 hrs by coulter counter analysis
# Assay type: functional
# Details: SF-268, 48 h, read-out: GI
# Method in brief: as §1
row,SMILES,inhibition of growth at 10 µM
1,CN1CCN(CCC(=O)Nc2nc(-c3ccccc3)cs2)CC1,< 10%

# Tested on: OVCAR-8
# Assay: Growth inhibition of human OVCAR8 cells at 10 uM after 48 hrs by coulter counter analysis
# Assay type: functional
# Details: OVCAR-8, 48 h, read-out: GI
# Method in brief: as §1
row,SMILES,inhibition of growth at 10 µM
1,CN1CCN(CCC(=O)Nc2nc(-c3ccccc3)cs2)CC1,< 10%

# Tested on: LOX IMVI
# Assay: Growth inhibition of human LOXIMVI cells at 10 uM after 48 hrs by coulter counter analysis
# Assay type: functional
# Details: read-out: GI
# Method in brief: as §1
row,SMILES,inhibition of growth at 10 µM
1,CN1CCN(CCC(=O)Nc2nc(-c3ccccc3)cs2)CC1,11.1%

# Tested on: Malme-3M
# Assay: Growth inhibition of human MALME-3M cells at 10 uM after 48 hrs by coulter counter analysis
# Assay type: functional
# Details: read-out: GI
# Method in brief: as §1
row,SMILES,inhibition of growth at 10 µM
1,CN1CCN(CCC(=O)Nc2nc(-c3ccccc3)cs2)CC1,12.7%

# Tested on: MCF7
# Assay: Growth inhibition of human MCF7 cells at 10 uM after 48 hrs by coulter counter analysis
# Assay type: functional
# Details: MCF7, 48 h, read-out: GI
# Method in brief: as §1
row,SMILES,inhibition of growth at 10 µM
1,CN1CCN(CCC(=O)Nc2nc(-c3ccccc3)cs2)CC1,11.8%

# Tested on: M14
# Assay: Growth inhibition of human M14 cells at 10 uM after 48 hrs by coulter counter analysis
# Assay type: functional
# Details: M14, 48 h, read-out: GI
# Method in brief: as §1
row,SMILES,inhibition of growth at 10 µM
1,CN1CCN(CCC(=O)Nc2nc(-c3ccccc3)cs2)CC1,< 10%

# Tested on: UO-31
# Assay: Growth inhibition of human UO31 cells at 10 uM after 48 hrs by coulter counter analysis
# Assay type: functional
# Details: UO-31, 48 h, read-out: GI
# Method in brief: as §2
row,SMILES,inhibition of growth at 10 µM
1,CN1CCN(CCC(=O)Nc2nc(-c3ccccc3)cs2)CC1,54%

# Tested on: SK-MEL-5
# Assay: Growth inhibition of human SK-MEL-5 cells at 10 uM after 48 hrs by coulter counter analysis
# Assay type: functional
# Details: SK-MEL-5, 48 h, read-out: GI
# Method in brief: as §1
row,SMILES,inhibition of growth at 10 µM
1,CN1CCN(CCC(=O)Nc2nc(-c3ccccc3)cs2)CC1,< 10%

# Tested on: MDA-MB-468
# Assay: Growth inhibition of human MDA-MB-468 cells at 10 uM after 48 hrs by coulter counter analysis
# Assay type: functional
# Details: MDA-MB-468, 48 h, read-out: GI
# Method in brief: as §1
row,SMILES,inhibition of growth at 10 µM
1,CN1CCN(CCC(=O)Nc2nc(-c3ccccc3)cs2)CC1,< 10%

# Tested on: not listed separately
# Assay: Growth inhibition of human Hs 578T cells at 10 uM after 48 hrs by coulter counter analysis
# Assay type: functional
# Details: read-out: GI
# Method in brief: as §1
row,SMILES,inhibition of growth at 10 µM
1,CN1CCN(CCC(=O)Nc2nc(-c3ccccc3)cs2)CC1,10.5%

# Tested on: COLO 205
# Assay: Growth inhibition of human COLO205 cells at 10 uM after 48 hrs by coulter counter analysis
# Assay type: functional
# Details: COLO 205, 48 h, read-out: GI
# Method in brief: as §1
row,SMILES,inhibition of growth at 10 µM
1,CN1CCN(CCC(=O)Nc2nc(-c3ccccc3)cs2)CC1,< 10%

# Source: ChEMBL document CHEMBL2040727, “Substituted thiazoles VI. Synthesis and antitumor activity of new 2-acetamido- and 2 or 3-propanamido-thiazole analogs” (2012)
